These compounds were tested on L. tropica promastigotes (assay: Parasite counting method). Settings: microscopic counting, 24, 48 and 72 h at 24 °C.
Assay type: cell-based
In short: (§1)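 Promastigotes (L. major MRHO/IR/75/ER; L. tropica MRHO/IR/02/Mash10), grown in RPMI 1640 with 20% heat-inactivated FBS and pen-strep, were seeded at 1 × 10^6/mL in log phase. They were exposed to 3.12–1000 µM test compound (DMSO stock diluted in PBS) for 24, 48 and 72 h at 24 °C. Fixed parasites were counted daily in a Neubauer chamber at 400x. Triplicate; AmB 0.93 µM reference; repeated-measures ANOVA.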

| Structure (SMILES) | effect on promastigote count (in words) |
| --- | --- |
| CNC(=S)NN=Cc1ccc(O)c(OC)c1 [Compound 5b, 2-(4-Hydroxy-3-methoxybenzylidene)-N-methylhydrazine-1-carbothioamide] | significant reduction in promastigote count |
| COc1ccc(C=NNC(=S)Nc2cccnc2)cc1OC [Compound 5o, 2-(3,4-Dimethoxybenzylidene)-N-(pyridin-3-yl)hydrazine-1-carbothioamide] | limited activity |
| CNC(=S)NN=Cc1ccc(C)cc1 [Compound 5c, N-Methyl-2-(4-methylbenzylidene)hydrazine-1-carbothioamide] | mild |
| CNC(=S)NN=Cc1ccc([N+](=O)[O-])cc1 [Compound 5f, 2-(4-Nitrobenzylidene)-N-methylhydrazine-1-carbothioamide] | significant reduction in promastigote count |
| CNC(=S)NN=Cc1ccc(OC)c(OC)c1 [Compound 5a, 2-(3,4-Dimethoxybenzylidene)-N-methylhydrazine-1-carbothioamide] | significant reduction in promastigote count |
| O=[N+]([O-])NC(=S)NN=Cc1ccc(Br)cc1 [Compound 5j, 2-(4-Bromobenzylidene)-N-nitrohydrazine-1-carbothioamide] | mild effect |
| CNC(=S)NN=Cc1ccc(OC)cc1 [Compound 5g, N-Methyl-2-(4-methoxybenzylidene)hydrazine-1-carbothioamide] | significant reduction in promastigote count |
| CNC(=S)NN=Cc1ccc(Br)cc1 [Compound 5e, 2-(4-Bromobenzylidene)-N-methylhydrazine-1-carbothioamide] | significant reduction in promastigote count |
| S=C(NN=Cc1ccc(Br)cc1)Nc1cccnc1 [Compound 5n, 2-(4-Bromobenzylidene)-N-(pyridin-3-yl)hydrazine-1-carbothioamide] | limited activity |

Each compound was assayed on L. major intracellular amastigotes (assay: Anti-intracellular amastigote activity in J774A.1 macrophages). Settings: Leishmania species not given.
Assay type: cell-based, L. major (MRHO/IR/75/ER)
In short: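 SI = CC50/IC50. For amastigotes, J774A.1 cells (10^5/well) were seeded on coverslips for 24 h at 37 °C, 5% CO2, then infected with stationary-phase metacyclic promastigotes (10:1) for 24 h. Test compound 1.32–1000 µM was added for 72 h, then cells were methanol-fixed and Giemsa-stained; amastigotes per 100 macrophages were counted. […] Triplicates.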

| Structure (SMILES) | reduction of the number of amastigotes toward the untreated negative control |
| --- | --- |
| COc1ccc(C=NNC(=S)Nc2cccnc2)cc1OC [Compound 5o, 2-(3,4-Dimethoxybenzylidene)-N-(pyridin-3-yl)hydrazine-1-carbothioamide] | 20–25% |
| S=C(NN=Cc1ccc(Br)cc1)Nc1cccnc1 [Compound 5n, 2-(4-Bromobenzylidene)-N-(pyridin-3-yl)hydrazine-1-carbothioamide] | 20–25% |

These compounds were tested on L. major promastigotes (assay: Parasite counting method). Settings: microscopic counting, 24, 48 and 72 h at 24 °C.
Assay type: cell-based
In short: as §1

| Structure (SMILES) | effect on promastigote count (in words) |
| --- | --- |
| CNC(=S)NN=Cc1ccc(O)c(OC)c1 [Compound 5b, 2-(4-Hydroxy-3-methoxybenzylidene)-N-methylhydrazine-1-carbothioamide] | significant reduction in promastigote count |
| COc1ccc(C=NNC(=S)Nc2cccnc2)cc1OC [Compound 5o, 2-(3,4-Dimethoxybenzylidene)-N-(pyridin-3-yl)hydrazine-1-carbothioamide] | limited activity |
| CNC(=S)NN=Cc1ccc(C)cc1 [Compound 5c, N-Methyl-2-(4-methylbenzylidene)hydrazine-1-carbothioamide] | mild |
| CNC(=S)NN=Cc1ccc([N+](=O)[O-])cc1 [Compound 5f, 2-(4-Nitrobenzylidene)-N-methylhydrazine-1-carbothioamide] | significant reduction in promastigote count |
| CNC(=S)NN=Cc1ccc(OC)c(OC)c1 [Compound 5a, 2-(3,4-Dimethoxybenzylidene)-N-methylhydrazine-1-carbothioamide] | significant reduction in promastigote count |
| O=[N+]([O-])NC(=S)NN=Cc1ccc(Br)cc1 [Compound 5j, 2-(4-Bromobenzylidene)-N-nitrohydrazine-1-carbothioamide] | mild effect |
| CNC(=S)NN=Cc1ccc(OC)cc1 [Compound 5g, N-Methyl-2-(4-methoxybenzylidene)hydrazine-1-carbothioamide] | significant reduction in promastigote count |
| CNC(=S)NN=Cc1ccc(Br)cc1 [Compound 5e, 2-(4-Bromobenzylidene)-N-methylhydrazine-1-carbothioamide] | significant reduction in promastigote count |
| S=C(NN=Cc1ccc(Br)cc1)Nc1cccnc1 [Compound 5n, 2-(4-Bromobenzylidene)-N-(pyridin-3-yl)hydrazine-1-carbothioamide] | limited activity |

Source: PMC12246158 (Scientific Reports, 2025)
